Calls of active or inactive are those of the source. The calls are words filed in the database; no cut-off is given here.
Tests used:
MDA-MB-231 = assay: Cytotoxicity against human MDA-MB-231 cells assessed as decrease in cell viability after 48 hrs by MTS assay; assay type: functional; settings: MDA-MB-231, 48 h
Outline: (§1)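 Cells grown at 37 °C, 5% CO2, with 10% FBS and penicillin/streptomycin: MDA-MB-231, JIMT1 and DU145 in DMEM, PC3 in F12K, BT474 in Hybricare, MiaPaCa2 in DMEM plus 2.5% horse serum. Cells (7500–9000/well) were plated for 24 h, then exposed to 0–20 µM for 48 h. MTS was added for 1–4 h and OD490 read, blank-subtracted, relative to vehicle. CC50 was read from plots; mean ± SD, six independent determinations.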

MIA PaCa-2 = assay: Cytotoxicity against human MIAPaCa2 cells assessed as decrease in cell viability after 48 hrs by MTS assay; assay type: functional; settings: MIA PaCa-2, 48 h; outline: as §1
BT-474 [1] = assay: Cytotoxicity against human BT474 cancer stem cell spheroids assessed as decrease in cell viability up to 20 uM after 3 days by MTS assay
PC-3 = assay: Cytotoxicity against human PC3 cells assessed as decrease in cell viability after 48 hrs by MTS assay; assay type: functional; settings: PC-3, 48 h; outline: as §1
BT-474 [2] = assay: Induction of disintegration of human BT474 cancer stem cell spheroids at 20 uM after 3 days by microscopic method; assay type: functional, cell-based
Outline: (§2)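 BT474 stem-cell spheroids (ALDH1-sorted, formed over 6 days in Mammocult on ultra-low adhesion plates) exposed to 0, 7.5 or 20 µM for 3 days. Integrity was judged by light microscopy at ×10 against untreated spheroid wells.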

DU-145 = assay: Cytotoxicity against human DU145 cells assessed as decrease in cell viability after 48 hrs by MTS assay; assay type: functional; settings: DU-145, 48 h; outline: as §1
JIMT-1 = assay: Cytotoxicity against human JIMT1 cells assessed as decrease in cell viability after 48 hrs by MTS assay; assay type: functional; settings: JIMT-1, 48 h; outline: as §1
BT-474 [3] = assay: Induction of disintegration of human BT474 cancer stem cell spheroids at 7.5 uM after 3 days by microscopic method; assay type: functional, cell-based; outline: as §2
BT-474 [4] = assay: Cytotoxicity against human BT474 cells assessed as decrease in cell viability after 48 hrs by MTS assay; assay type: functional; settings: BT-474, 48 h; outline: as §1
[5] = Chemical stability of compound in aqueous DMSO solution at pH 2 to 3 at 30 uM after 1 week; assay type: physicochemical; settings: buffer, pH 2, 168 h
Outline: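 Tested as the TFA salt at 30 µM in aqueous DMSO, pH 2-3, and held for at least one week.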

Structure (SMILES)	CC50 (MDA-MB-231) [µM]	CC50 (MIA PaCa-2) [µM]	Activity (BT-474 [1])	CC50 (PC-3) [µM]	Activity (BT-474 [2])	CC50 (DU-145) [µM]	CC50 (JIMT-1) [µM]	Activity (BT-474 [3])	CC50 (BT-474 [4]) [µM]	Stability [5]
NCCCCCCCCCCCCO[C@@H]1O[C@H](CN)[C@@H](O)[C@H](O)[C@H]1N	> 20	> 20	inactive	> 20	inactive	> 20	> 20	inactive	> 20	–
CC[C@@H](C(=O)[C@@H](C)[C@@H](O)[C@H](C)[C@@H]1O[C@@H]([C@@H](CC)C(=O)O)CC[C@@H]1C)[C@H]1O[C@]2(C=C[C@@H](O)[C@]3(CC[C@@](C)([C@H]4CC[C@](O)(CC)[C@H](C)O4)O3)O2)[C@H](C)C[C@@H]1C	–	–	–	–	Active	–	–	inactive	–	–
CCCCCCCCCCCCCCCCOC[C@H](CO[C@@H]1O[C@H](CNCCCCCCCCCCCCNC(=O)CCCc2ccc(N(CCCl)CCCl)cc2)[C@@H](O)[C@H](O)[C@H]1N)OC.O=C(O)C(F)(F)F.O=C(O)C(F)(F)F	10.5	> 20	–	> 20	–	> 20	16	–	13	Stable

— ChEMBL document CHEMBL4052815, “Amphiphilic Modulation of Glycosylated Antitumor Ether Lipids Results in a Potent Triamino Scaffold against Epithelial Cancer Cell Lines and BT474 Cancer Stem Cells” (J Med Chem, 2017)
